According to ChEMBL document CHEMBL4715736, “Identification of anticancer agents based on the thieno[2,3-b]pyridine and 1H-pyrazole molecular scaffolds” (2016):

Experiments:
Type in all cases: functional
SK-OV-3 [1] = test: Growth inhibition of human SK-OV-3 cells assessed as cell growth at 0.1 uM incubated for 48 hrs by sulforhodamine B assay relative to control; conditions: read-out: Activity
SK-MEL-2 [2] = test: Growth inhibition of human SK-MEL-2 cells assessed as cell growth at 0.1 uM incubated for 48 hrs by sulforhodamine B assay relative to control; conditions: read-out: Activity
SF-295 = test: Growth inhibition of human SF-295 cells assessed as cell growth at 1 uM incubated for 48 hrs by sulforhodamine B assay relative to control; conditions: read-out: Activity
NCI/ADR-RES = test: Growth inhibition of human NCI/ADR-RES cells assessed as cell growth at 0.1 uM incubated for 48 hrs by sulforhodamine B assay relative to control; conditions: read-out: Activity
K562 = test: Growth inhibition of human K562 cells assessed as cell growth at 0.1 uM incubated for 48 hrs by sulforhodamine B assay relative to control; conditions: read-out: Activity
SW-620 = test: Growth inhibition of human SW-620 cells incubated for 48 hrs by sulforhodamine B assay
Summary of the method: (§1)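 NCI DTP 60-line human tumour panel. Dose-response curves were run only for ligands active in the initial 10 µM screen. GI50 (concentration giving 50% of maximal inhibition of proliferation) and TGI (concentration giving total growth inhibition) were derived from these curves.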

HT-29 = test: Growth inhibition of human HT-29 cells assessed as cell growth at 100 uM incubated for 48 hrs by sulforhodamine B assay relative to control; conditions: read-out: Activity
T47D = test: Growth inhibition of human T47D cells assessed as cell growth at 0.01 uM incubated for 48 hrs by sulforhodamine B assay relative to control; conditions: read-out: Activity
CCRF-CEM = test: Growth inhibition of human CCRF-CEM cells assessed as cell growth at 0.1 uM incubated for 48 hrs by sulforhodamine B assay relative to control; conditions: read-out: Activity
Summary of the method: (§2)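 NCI Developmental Therapeutics Program NCI60 panel. Compounds that were active in the 10 µM one-dose screen went on to dose–response testing. Growth at each concentration is expressed relative to untreated control (100%). GI50 (concentration giving 50% of maximal inhibition of proliferation) and TGI (concentration giving total growth inhibition) were derived from the curves.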

A498 = test: Growth inhibition of human A498 cells assessed as cell growth at 1 uM incubated for 48 hrs by sulforhodamine B assay relative to control; conditions: read-out: Activity; summary of the method: as §2
MDA-MB-231 = test: Growth inhibition of human MDA-MB-231 cells assessed as cell growth at 100 uM incubated for 48 hrs by sulforhodamine B assay relative to control; conditions: read-out: Activity
SK-MEL-2 [3] = test: Growth inhibition of human SK-MEL-2 cells incubated for 48 hrs by sulforhodamine B assay; summary of the method: as §1
SK-OV-3 [4] = test: Growth inhibition of human SK-OV-3 cells incubated for 48 hrs by sulforhodamine B assay; summary of the method: as §1
SNB-19 = test: Growth inhibition of human SNB-19 cells assessed as cell growth at 0.1 uM incubated for 48 hrs by sulforhodamine B assay relative to control; conditions: read-out: Activity
M14 = test: Growth inhibition of human M14 cells assessed as cell growth at 1 uM incubated for 48 hrs by sulforhodamine B assay relative to control; conditions: read-out: Activity
SN12C = test: Growth inhibition of human SN12C cells assessed as cell growth at 0.01 uM incubated for 48 hrs by sulforhodamine B assay relative to control; conditions: read-out: Activity
RPMI-8226 = test: Growth inhibition of human RPMI-8226 cells assessed as cell growth at 100 uM incubated for 48 hrs by sulforhodamine B assay relative to control; conditions: read-out: Activity
OVCAR-5 [5] = test: Growth inhibition of human OVCAR-5 cells assessed as cell growth at 0.01 uM incubated for 48 hrs by sulforhodamine B assay relative to control; conditions: read-out: Activity
RXF 393 = test: Growth inhibition of human RXF 393 cells assessed as cell growth at 1 uM incubated for 48 hrs by sulforhodamine B assay relative to control; conditions: read-out: Activity
ACHN [6] = test: Growth inhibition of human ACHN cells assessed as cell growth at 100 uM incubated for 48 hrs by sulforhodamine B assay relative to control; conditions: read-out: Activity
SK-MEL-2 [7] = test: Growth inhibition of human SK-MEL-2 cells assessed as cell growth at 0.01 uM incubated for 48 hrs by sulforhodamine B assay relative to control; conditions: read-out: Activity
MDA-MB-435 = test: Growth inhibition of human MDA-MB-435 cells incubated for 48 hrs by sulforhodamine B assay
Summary of the method: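 NCI60 panel at the NCI Developmental Therapeutics Program. Only compounds active in the 10 µM screen went to dose-response testing. GI50, the concentration giving 50% of maximal inhibition of proliferation, and TGI, the concentration giving total growth inhibition, were derived from the dose-response curves.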

HOP-62 = test: Growth inhibition of human HOP-62 cells assessed as cell growth at 0.1 uM incubated for 48 hrs by sulforhodamine B assay relative to control; conditions: read-out: Activity
LOX IMVI = test: Growth inhibition of human LOX IMVI cells assessed as cell growth at 100 uM incubated for 48 hrs by sulforhodamine B assay relative to control; conditions: read-out: Activity
ACHN [8] = test: Growth inhibition of human ACHN cells assessed as cell growth at 0.1 uM incubated for 48 hrs by sulforhodamine B assay relative to control; conditions: read-out: Activity
OVCAR-4 = test: Growth inhibition of human OVCAR-4 cells incubated for 48 hrs by sulforhodamine B assay; conditions: for CC50: read-out: LC50 (the source's name); summary of the method: as §1
OVCAR-8 = test: Growth inhibition of human OVCAR-8 cells assessed as cell growth at 0.1 uM incubated for 48 hrs by sulforhodamine B assay relative to control; conditions: read-out: Activity
DU-145 = test: Growth inhibition of human DU-145 cells assessed as cell growth at 1 uM incubated for 48 hrs by sulforhodamine B assay relative to control; conditions: read-out: Activity; summary of the method: as §2
OVCAR-5 [9] = test: Growth inhibition of human OVCAR-5 cells assessed as cell growth at 0.1 uM incubated for 48 hrs by sulforhodamine B assay relative to control; conditions: read-out: Activity
A549 = test: Growth inhibition of human A549/ATCC cells assessed as cell growth at 0.1 uM incubated for 48 hrs by sulforhodamine B assay relative to control; conditions: read-out: Activity; summary of the method: as §2
HOP-92 = test: Growth inhibition of human HOP-92 cells assessed as cell growth at 100 uM incubated for 48 hrs by sulforhodamine B assay relative to control; conditions: read-out: Activity
CAKI-1 = test: Growth inhibition of human CAKI-1 cells assessed as cell growth at 1 uM incubated for 48 hrs by sulforhodamine B assay relative to control; conditions: read-out: Activity; summary of the method: as §2
ACHN [10] = test: Growth inhibition of human ACHN cells assessed as cell growth at 0.01 uM incubated for 48 hrs by sulforhodamine B assay relative to control; conditions: read-out: Activity
SF-268 = test: Growth inhibition of human SF-268 cells assessed as cell growth at 1 uM incubated for 48 hrs by sulforhodamine B assay relative to control; conditions: read-out: Activity
UACC-62 = test: Growth inhibition of human UACC-62 cells assessed as cell growth at 100 uM incubated for 48 hrs by sulforhodamine B assay relative to control; conditions: read-out: Activity
[11] = read-out: LC50 (the source's name)

`Cc1ccc(NC(=O)c2sc3nc4c(cc3c2N)C(=O)CCC4)cc1C` was tested, and the growth at 0.1 µM (SK-OV-3 [1]) was 107%, the growth at 0.1 µM (SK-MEL-2 [2]) was 90% and the growth at 1 µM (SF-295) was 17%. The growth at 0.1 µM (NCI/ADR-RES) was 102%, the growth at 0.1 µM (K562) was 118% and the GI50 (SW-620) was 400 nM. It also gave an LC50 (concentration killing 50% of cells) (SW-620) of over 100000 nM, a TGI (SW-620) of over 100000 nM and a growth at 100 µM (HT-29) of -23%. The growth at 0.01 µM (T47D) was 98%, the growth at 0.1 µM (CCRF-CEM) was 97% and the growth at 1 µM (A498) was -17%. For the same compound, the growth at 100 µM (MDA-MB-231) was 24%, the GI50 (SK-MEL-2 [3]) was 463 nM and the LC50 (SK-MEL-2 [3]) was over 100000 nM. The TGI (SK-MEL-2 [3]) was over 100000 nM, the GI50 (SK-OV-3 [4]) was 534 nM and the TGI (SK-OV-3 [4]) was over 100000 nM. It also gave a CC50 (SK-OV-3 [4]; [11]) of over 100000 nM, a growth at 0.1 µM (SNB-19) of 88% and a growth at 1 µM (M14) of 22%. The growth at 0.01 µM (SN12C) was 94%, the growth at 100 µM (RPMI-8226) was -9% and the growth at 0.01 µM (OVCAR-5 [5]) was 89%. It also gave a growth at 1 µM (RXF 393) of -11%, a growth at 100 µM (ACHN [6]) of 12% and a growth at 0.01 µM (SK-MEL-2 [7]) of 105%. For the same compound, the GI50 (MDA-MB-435) was 121 nM, the TGI (MDA-MB-435) was 322 nM and the growth at 0.1 µM (HOP-62) was 86%. For the same compound, the growth at 100 µM (LOX IMVI) was 20%, the growth at 0.1 µM (ACHN [8]) was 95% and the GI50 (OVCAR-4) was 20.1 nM. It also gave a TGI (OVCAR-4) of over 100000 nM, a CC50 (OVCAR-4) of over 100000 nM and a growth at 0.1 µM (OVCAR-8) of 100%. The growth at 1 µM (DU-145) was 35%, the growth at 0.1 µM (OVCAR-5 [9]) was 87% and the growth at 0.1 µM (A549) was 98%. It also gave a growth at 100 µM (HOP-92) of 2%, a growth at 1 µM (CAKI-1) of 41% and a growth at 0.01 µM (ACHN [10]) of 98%. For the same compound, the growth at 1 µM (SF-268) was 57%.
With `CCc1cccc(C)c1NC(=O)c1sc2nc3c(cc2c1N)C(=O)CCC3` the growth at 1 µM (SF-295) was 5%, the growth at 100 µM (UACC-62) was 14% and the growth at 0.1 µM (NCI/ADR-RES) was 99%. It also gave a growth at 0.1 µM (K562) of 89%, a GI50 (SW-620) of 359 nM and an LC50 (concentration killing 50% of cells) (SW-620) of over 100000 nM. For the same compound, the TGI (SW-620) was over 100000 nM, the growth at 0.01 µM (T47D) was 97% and the growth at 0.1 µM (CCRF-CEM) was 90%. For the same compound, the growth at 1 µM (A498) was -16%, the growth at 100 µM (MDA-MB-231) was 24% and the growth at 0.1 µM (SNB-19) was 91%. It also gave a growth at 1 µM (M14) of 17%, a growth at 0.01 µM (SN12C) of 97% and a growth at 100 µM (RPMI-8226) of -39%. It also gave a growth at 0.01 µM (OVCAR-5 [5]) of 87%, a growth at 1 µM (RXF 393) of -12% and a growth at 100 µM (ACHN [6]) of 5%. For the same compound, the GI50 (MDA-MB-435) was 148 nM, the CC50 (MDA-MB-435; [11]) was over 100000 nM and the growth at 0.1 µM (HOP-62) was 92%. The growth at 100 µM (LOX IMVI) was 8%, the growth at 0.1 µM (ACHN [8]) was 97% and the GI50 (OVCAR-4) was 10 nM. The TGI (OVCAR-4) was over 100000 nM, the CC50 (OVCAR-4) was over 100000 nM and the growth at 0.1 µM (OVCAR-8) was 97%. For the same compound, the growth at 1 µM (DU-145) was 21%, the growth at 0.1 µM (OVCAR-5 [9]) was 88% and the growth at 0.1 µM (A549) was 93%. For the same compound, the growth at 100 µM (HOP-92) was -7%, the growth at 1 µM (CAKI-1) was 31% and the growth at 0.01 µM (ACHN [10]) was 94%. For the same compound, the growth at 1 µM (SF-268) was 54%.
